Measurements taken from ChEMBL document CHEMBL1147111, “In vitro and in vivo activities of synthetic trioxolanes against major human schistosome species” (Antimicrob Agents Chemother, 2007).
Calls of active or inactive are those of the source. No cut-off for these calls is given here.

Columns and labels:
[1] = system: Schistosoma mansoni; assay: Tegumental alteration in Schistosoma mansoni at 20 ug/ml after 24 hrs; format: functional, organism-based
How it was run: (§1)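 Adult S. mansoni (Liberian strain, 49-day-old) were held two males and two females per well, in duplicate, in Hanks' balanced salt solution with 20% calf serum, 300 IU/ml penicillin and 300 μg/ml streptomycin. Drug was given at 20 μg/ml final from a 1 mg/ml stock in 60% DMSO; solvent control was 1.2% DMSO. Incubation was at 37°C in 5% CO2. Worms were scored under a dissecting microscope at 24, 48 and 72 h for death, motor activity and tegument.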

[2] = system: Schistosoma mansoni; assay: Antischistosomal activity against Syrian golden hamster adult Schistosoma mansoni infection model assessed as reduction of female worm burden at 50 mg/kg, po after 28 days; format: functional; set-up: scale not given: the % may be the effect or the level left
How it was run: (§2)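 Hamsters infected with Liberian-strain S. mansoni were treated once orally at 21 days (juvenile lines) or 49 days (adult lines) postinfection. Doses were 50, 100 or 200 mg/kg, in 7% Tween 80/3% ethanol suspension. Groups had 3–4 animals, with untreated controls. After 28 days, animals were bled out. Worms from liver and mesenteric veins were sexed and counted, and cures and burden reductions versus controls were recorded (Kruskal-Wallis).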

[3] = system: Schistosoma mansoni; assay: Antischistosomal activity against Syrian golden hamster juvenile Schistosoma mansoni infection model assessed as reduction of total worm burden at 50 mg/kg, po after 28 days; format: functional; set-up: scale not given: the % may be the effect or the level left; how it was run: as §2
[4] = system: Schistosoma mansoni; assay: Antischistosomal activity against NMRI mouse adult Schistosoma mansoni infection model assessed as reduction of female worm burden at 400 mg/kg, po after 28 days; format: functional; set-up: scale not given: the % may be the effect or the level left
How it was run: (§3)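 Mice with a Liberian-strain S. mansoni infection were dosed at 49 days postinfection with a single oral dose of compound suspended in 7% Tween 80/3% ethanol. Groups held 3–5 animals, with untreated controls. At 28 days posttreatment, animals were killed by bleeding. Worms in liver and mesenteric veins were removed, sexed and counted. Reductions were calculated against controls and tested by Kruskal-Wallis.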

[5] = system: Schistosoma mansoni; assay: Antischistosomal activity against Syrian golden hamster adult Schistosoma mansoni infection model assessed as number of cured mouse at 50 mg/kg, po after 28 days; format: functional, organism-based; set-up: dose 50 mg/kg; how it was run: as §2
[6] = system: Schistosoma mansoni; assay: Antischistosomal activity against Schistosoma mansoni assessed as worm death at 20 ug/ml after 48 hrs; format: functional, organism-based; how it was run: as §1
[7] = system: Schistosoma mansoni; assay: Antischistosomal activity against Syrian golden hamster juvenile Schistosoma mansoni infection model assessed as reduction of total worm burden at 100 mg/kg, po after 28 days; format: functional; set-up: scale not given: the % may be the effect or the level left; how it was run: as §2
[8] = system: Schistosoma mansoni; assay: Reduction of motor activity of Schistosoma mansoni at 20 ug/ml after 72 hrs; format: functional, organism-based; how it was run: as §1
[9] = system: Schistosoma mansoni; assay: Antischistosomal activity against Syrian golden hamster adult Schistosoma mansoni infection model assessed as number of cured mouse at 200 mg/kg, po after 28 days; format: functional, organism-based; set-up: dose 200 mg/kg; how it was run: as §2
[10] = system: Schistosoma mansoni; assay: Antischistosomal activity against Syrian golden hamster adult Schistosoma mansoni infection model assessed as reduction of total worm burden at 200 mg/kg, po after 28 days; format: functional; set-up: scale not given: the % may be the effect or the level left; how it was run: as §2
[11] = system: Schistosoma mansoni; assay: Antischistosomal activity against Syrian golden hamster adult Schistosoma mansoni infection model assessed as reduction of female worm burden at 100 mg/kg, po after 28 days; format: functional; set-up: scale not given: the % may be the effect or the level left; how it was run: as §2
[12] = system: Schistosoma mansoni; assay: Tegumental alteration in Schistosoma mansoni at 20 ug/ml after 72 hrs; format: functional, organism-based; how it was run: as §1
[13] = system: Schistosoma mansoni; assay: Antischistosomal activity against Syrian golden hamster adult Schistosoma mansoni infection model assessed as number of cured mouse at 100 mg/kg, po after 28 days; format: functional, organism-based; set-up: dose 100 mg/kg; how it was run: as §2
[14] = system: Schistosoma japonicum; assay: Antischistosomal activity against Syrian golden hamster adult Schistosoma japonicum infection model assessed as reduction of total worm burden at 200 mg/kg, po; format: functional; set-up: scale not given: the % may be the effect or the level left
How it was run: (§4)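 Hamsters received 100 S. japonicum (Anhui strain) cercariae through shaved abdominal skin. At 35 days postinfection, they were given a single 200 mg/kg oral dose in Tween 80/ethanol suspension, with untreated controls. Animals were killed by bleeding, and worms were recovered by perfusion of hepatic and portomesenteric veins. Worms were sexed and counted, and reductions were computed against controls (Kruskal-Wallis).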

[15] = system: Schistosoma mansoni; assay: Reduction of motor activity of Schistosoma mansoni at 20 ug/ml after 24 hrs; format: functional, organism-based; how it was run: as §1
[16] = system: Schistosoma mansoni; assay: Antischistosomal activity against Syrian golden hamster adult Schistosoma mansoni infection model assessed as reduction of female worm burden at 200 mg/kg, po after 28 days; format: functional; set-up: scale not given: the % may be the effect or the level left; how it was run: as §2
[17] = system: Schistosoma mansoni; assay: Antischistosomal activity against NMRI mouse juvenile Schistosoma mansoni infection model assessed as reduction of total worm burden at 200 mg/kg, po after 28 days; format: functional; set-up: scale not given: the % may be the effect or the level left
How it was run: (§5)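 Juvenile-infection model: mice carrying Liberian-strain S. mansoni got one oral dose at day 21 postinfection, as a suspension in 7% Tween 80/3% ethanol. There were 3–5 per group, plus untreated controls. Necropsy by exsanguination followed 28 days after treatment. Liver and mesenteric-vein worms were collected, sexed and counted. Total and female burden reductions were calculated versus controls, with Kruskal-Wallis testing.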

[18] = system: Schistosoma mansoni; assay: Antischistosomal activity against Syrian golden hamster juvenile Schistosoma mansoni infection model assessed as reduction of female worm burden at 200 mg/kg, po after 28 days; format: functional; set-up: scale not given: the % may be the effect or the level left; how it was run: as §2
[19] = system: Schistosoma mansoni; assay: Antischistosomal activity against Syrian golden hamster juvenile Schistosoma mansoni infection model assessed as number of cured mouse at 50 mg/kg, po after 28 days; format: functional, organism-based; set-up: dose 50 mg/kg; how it was run: as §2
[20] = system: Schistosoma mansoni; assay: Antischistosomal activity against NMRI mouse adult Schistosoma mansoni infection model assessed as number of cured mouse at 400 mg/kg, po after 28 days; format: functional, organism-based; set-up: dose 400 mg/kg; how it was run: as §3
[21] = system: Schistosoma mansoni; assay: Antischistosomal activity against Syrian golden hamster adult Schistosoma mansoni infection model assessed as reduction of total worm burden at 50 mg/kg, po after 28 days; format: functional; set-up: scale not given: the % may be the effect or the level left; how it was run: as §2
[22] = system: Schistosoma japonicum; assay: Antischistosomal activity against Syrian golden hamster adult Schistosoma japonicum infection model assessed as reduction of female worm burden at 200 mg/kg, po; format: functional; set-up: scale not given: the % may be the effect or the level left; how it was run: as §4
[23] = system: Schistosoma japonicum; assay: Antischistosomal activity against New Zealand rabbit adult Schistosoma japonicum infection model assessed as reduction of female worm burden at 15 mg/kg, po; format: functional; set-up: scale not given: the % may be the effect or the level left
How it was run: (§6)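 Rabbits were infected percutaneously with 200 S. japonicum (Anhui strain) cercariae via shaved abdominal skin. A single 15 mg/kg oral dose in Tween 80/ethanol suspension was given 35 days postinfection, with untreated controls. After sacrifice by blood letting, worms were perfused from hepatic and portomesenteric veins, sexed and counted. Cures and burden reductions were determined versus controls (Kruskal-Wallis).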

[24] = system: Schistosoma japonicum; assay: Antischistosomal activity against New Zealand rabbit adult Schistosoma japonicum infection model assessed as reduction of total worm burden at 15 mg/kg, po; format: functional; set-up: scale not given: the % may be the effect or the level left; how it was run: as §6
[25] = system: Schistosoma mansoni; assay: Antischistosomal activity against NMRI mouse juvenile Schistosoma mansoni infection model assessed as number of cured mouse at 200 mg/kg, po after 28 days; format: functional, organism-based; set-up: dose 200 mg/kg; how it was run: as §5
[26] = system: Schistosoma mansoni; assay: Antischistosomal activity against Syrian golden hamster adult Schistosoma mansoni infection model assessed as reduction of total worm burden at 100 mg/kg, po after 28 days; format: functional; set-up: scale not given: the % may be the effect or the level left; how it was run: as §2
[27] = system: Schistosoma mansoni; assay: Antischistosomal activity against Schistosoma mansoni assessed as worm death at 20 ug/ml after 24 hrs; format: functional, organism-based; how it was run: as §1
[28] = system: Schistosoma mansoni; assay: Antischistosomal activity against NMRI mouse adult Schistosoma mansoni infection model assessed as reduction of total worm burden at 400 mg/kg, po after 28 days; format: functional; set-up: scale not given: the % may be the effect or the level left; how it was run: as §3
[29] = system: Schistosoma mansoni; assay: Antischistosomal activity against Syrian golden hamster juvenile Schistosoma mansoni infection model assessed as number of cured mouse at 200 mg/kg, po after 28 days; format: functional, organism-based; set-up: dose 200 mg/kg; how it was run: as §2
[30] = system: Schistosoma mansoni; assay: Antischistosomal activity against Schistosoma mansoni assessed as worm death at 20 ug/ml after 72 hrs; format: functional, organism-based; how it was run: as §1
[31] = system: Schistosoma mansoni; assay: Tegumental alteration in Schistosoma mansoni at 20 ug/ml after 48 hrs; format: functional, organism-based; how it was run: as §1
[32] = system: Schistosoma japonicum; assay: Antischistosomal activity against New Zealand rabbit adult Schistosoma japonicum infection model assessed as number of […] mg/kg, po; format: functional, organism-based; set-up: dose 15 mg/kg; how it was run: as §6
[33] = system: Schistosoma mansoni; assay: Antischistosomal activity against NMRI mouse juvenile Schistosoma mansoni infection model assessed as reduction of female worm burden at 200 mg/kg, po after 28 days; format: functional; set-up: scale not given: the % may be the effect or the level left; how it was run: as §5
[34] = system: Schistosoma mansoni; assay: Antischistosomal activity against Syrian golden hamster juvenile Schistosoma mansoni infection model assessed as reduction of female worm burden at 100 mg/kg, po after 28 days; format: functional; set-up: scale not given: the % may be the effect or the level left; how it was run: as §2
[35] = system: Schistosoma mansoni; assay: Antischistosomal activity against Syrian golden hamster juvenile Schistosoma mansoni infection model assessed as reduction of total worm burden at 200 mg/kg, po after 28 days; format: functional; set-up: scale not given: the % may be the effect or the level left; how it was run: as §2
[36] = system: Schistosoma mansoni; assay: Antischistosomal activity against Syrian golden hamster juvenile Schistosoma mansoni infection model assessed as reduction of female worm burden at 50 mg/kg, po after 28 days; format: functional; set-up: scale not given: the % may be the effect or the level left; how it was run: as §2
[37] = system: Schistosoma mansoni; assay: Reduction of motor activity of Schistosoma mansoni at 20 ug/ml after 48 hrs; format: functional, organism-based; how it was run: as §1
[38] = system: Schistosoma mansoni; assay: Antischistosomal activity against Syrian golden hamster juvenile Schistosoma mansoni infection model assessed as number of cured mouse at 100 mg/kg, po after 28 days; format: functional, organism-based; set-up: dose 100 mg/kg; how it was run: as §2
[39] = system: Mus musculus; assay: Toxicity in NMRI mouse with adult Schistosoma mansoni infection at 400 mg/kg, po after 48 to 96 hrs; format: organism-based; set-up: dose 400 mg/kg, route oral; details: in vivo
How it was run: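 Mice carrying a 49-day S. mansoni (Liberian strain) infection were given a single oral 400 mg/kg dose as a suspension in 7% Tween 80/3% ethanol. Deaths occurring 48–96 h after treatment were recorded.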

## O=C(O)C[C@H]1CC[C@]2(CC1)OO[C@]1(O2)C2CC3CC(C2)CC1C3
[1]
  Activity: inactive
[2]
  Activity: 38.9%
[3]
  Activity: 73.4%
[4]
  Activity: 0%
[5]
  Activity: inactive
[6]
  Activity: inactive
[7]
  Activity: 83%
[8]
  Activity: inactive
[9]
  Activity: inactive
[10]
  Activity: 85%
[11]
  Activity: 79.6%
[12]
  Activity: inactive
[13]
  Activity: inactive
[14]
  Activity: 94.2%
[15]
  Activity: inactive
[16]
  Activity: 93.2%
[17]
  Activity: 82%
[18]
  Activity: 75.1%
[19]
  Activity: inactive
[20]
  Activity: inactive
[21]
  Activity: 46.1%
[22]
  Activity: 100%
[23]
  Activity: 42.3%
[24]
  Activity: 40.7%
[25]
  Activity: inactive
[26]
  Activity: 69.2%
[27]
  Activity: inactive
[28]
  Activity: 0%
[29]
  Activity: inactive
[30]
  Activity: inactive
[31]
  Activity: inactive
[32]
  Activity: inactive
[33]
  Activity: 87.3%
[34]
  Activity: 78.3%
[35]
  Activity: 80.2%
[36]
  Activity: 67%
[37]
  Activity: inactive
[38]
  Activity: inactive

## NC[C@H]1CC[C@]2(CC1)OOC1(O2)C2CC3CC(C2)CC1C3 (some centres undefined)
[4]
  Activity: 25%
[8]
  Activity: inactive
[12]
  Activity: Active
[17]
  Activity: 85%
[25]
  Activity: inactive
[27]
  Activity: inactive
[28]
  Activity: 16.6%
[30]
  Activity: Active
[33]
  Activity: 83.7%
[39]
  Activity: Toxic

## C1CCC2(CC1)COC1(OO2)C2CC3CC(C2)CC1C3 (centres undefined)
[17]
  Activity: 5.4%
[25]
  Activity: inactive
[33]
  Activity: 3.9%

## C1CCC2(CC1)OOC1(CCCCC1)O2
[17]
  Activity: 22.9%
[25]
  Activity: inactive
[33]
  Activity: 26.4%
